Measurements from different studies.
Each line is one published result; the experiments were not run side by side.
Target: Carbonic anhydrase 1 (CA1, Homo sapiens, UniProt P00915)
Read-out: enzyme activity
Action: inhibitor

| SMILES | technique | quantity | value |
| --- | --- | --- | --- |
| N#C[Se]CCCCOc1ccc2c(-c3ccccc3)cc(=O)oc2c1 | stopped-flow | Ki | > 100 µM |
| COc1ccc(NC(=O)Nc2ccc3c(c2)C=CCP(=O)(O)O3)cc1 | stopped-flow | Ki | > 10 µM |
| CC(C)c1cc2c(c(O)c1O)[C@@]13CCCC(C)(C)[C@@H]1[C@H](OC3=O)[C@H]2O |  | IC50 | 0.21 nM |
| NC(=S)N/N=C1/c2ccccc2[C@@H]2[C@H]1[C@@H](c1ccc(F)cc1)[C@H](C(=O)c1ccc(F)cc1)[C@H]2c1ccc(F)cc1 (racemic) | absorbance | IC50 | 293 nM |
| Cc1ccc(C(=O)Nc2ccc3c(c2)C=CCP(=O)(O)O3)cc1 | stopped-flow | Ki | > 10 µM |
| CC(C)c1cc2c(c(O)c1O)[C@@]13CCCC(C)(C)[C@@H]1[C@@H](O)[C@@H]2OC3=O |  | Ki | 0.00128 µM |
| NC(=S)N/N=C1/c2ccccc2[C@@H]2[C@H]1[C@@H](c1ccoc1)[C@H](C(=O)c1ccco1)[C@H]2c1ccoc1 | absorbance | IC50 | 434 nM |
| CC(C)c1cc2c(c(O)c1O)[C@@]13CCCC(C)(C)[C@@H]1C[C@@H]2OC3=O |  | IC50 | 2.4 nM |
| NC(=S)N/N=C1/c2ccccc2[C@@H]2[C@H]1[C@@H](c1ccc(C(F)(F)F)cc1)[C@H](C(=O)c1ccc(C(F)(F)F)cc1)[C@H]2c1ccc(C(F)(F)F)cc1 (racemic) | absorbance | IC50 | 570 nM |
| O=C(Nc1cccc(Cl)c1)Nc1ccc2c(c1)C=CCP(=O)(O)O2 | stopped-flow | Ki | > 10 µM |
| NC(=S)N/N=C1/c2ccccc2[C@@H]2[C@H]1[C@@H](c1cccs1)[C@H](C(=O)c1cccs1)[C@H]2c1cccs1 (racemic) | absorbance | IC50 | 774 nM |
| O=C(Nc1ccc(Cl)cc1)Nc1ccc2c(c1)C=CCP(=O)(O)O2 | stopped-flow | Ki | > 10 µM |
| CC(C)c1cc2c(c(O)c1O)[C@@]1(C(=O)O)CCCC(C)(C)[C@@H]1CC2 |  | Ki | 0.00598 µM |
| Cc1cc(=O)oc2cc(OCCCC[Se]C#N)ccc12 | stopped-flow | Ki | > 100 µM |
| O=C(Nc1ccc2c(c1)C=CCP(=O)(O)O2)c1ccc(F)cc1 | stopped-flow | Ki | > 10 µM |
